Test results published in ChEMBL document CHEMBL1151916, “N-tert-butyl and N-methyl nitrones derived from aromatic aldehydes inhibit macromolecular permeability increase induced by ischemia/reperfusion in hamsters” (2009).

Experiments:
Assay type in all cases: functional, Mesocricetus auratus
Syrian golden hamster [1] = test: Protective activity against ischemia/reperfusion-induced increase in macromolecular permeability in po dosed golden hamster cheek pouch administered 30 mins before induction of anesthesia
In short: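 Male hamsters, dosed by gavage 30 min before anesthesia induction. The cheek pouch was made totally ischemic for 30 min with a syringe-inflated rubber tourniquet until blood flow ceased. Macromolecular leakage sites per cm² were counted by intravital microscopy 10 min after reperfusion onset and expressed as percentage protection relative to controls.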

Syrian golden hamster [2] = test: Protective activity against ischemia/reperfusion-induced increase in macromolecular permeability in iv dosed golden hamster cheek pouch administered 10 mins before onset of reperfusion
In short: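 Male hamster cheek pouch under intravital microscopy; compound given intravenously 10 min before reperfusion onset. Total ischemia of 30 min was produced by a soft rubber tourniquet, pressurized by syringe until flow stopped. Leakage sites (leaks/cm²) were counted 10 min after reperfusion onset and converted to percentage protection against untreated controls.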

Syrian golden hamster [3] = test: Protective activity against histamine-induced increase in macromolecular permeability in po dosed golden hamster cheek pouch administered 30 mins before induction of anesthesia
In short: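 Oral gavage to male hamsters 30 min before anesthesia induction. Permeability increase was induced by topical histamine on the cheek pouch and read as leakage sites per unit area (leaks/cm²) by intravital microscopy.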

Syrian golden hamster [4] = test: Protective activity against ischemia/reperfusion-induced increase in macromolecular permeability in po dosed golden hamster cheek pouch administered for 10 days
Syrian golden hamster [5] = test: Protective activity against histamine-induced increase in macromolecular permeability in po dosed golden hamster cheek pouch administered for 10 days

Row | Structure (SMILES) | Activity (Syrian golden hamster [1]) | Activity (Syrian golden hamster [2]) | Activity (Syrian golden hamster [3]) | Activity (Syrian golden hamster [4]) | Activity (Syrian golden hamster [5])
1 | CNO | 23% | 33% | 11% | – | –
2 | COc1cc(/C=[N+](\[O-])C(C)(C)C)ccc1OCc1ccccc1 | 68% | 36% | 32% | – | –
3 | Cc1ccc(/C=[N+](\[O-])C(C)(C)C)cc1 | 14% | 55% | – | – | –
4 | C/[N+]([O-])=C/c1cccc(Oc2ccccc2)c1 | 46% | 61% | 13% | – | –
5 | Cc1ccc(/C=[N+](/C)[O-])cc1 | 24% | 21% | – | – | –
6 | CC(C)(C)/[N+]([O-])=C/c1ccc(Cl)cc1 | 63% | 53% | – | – | –
7 | CC(C)(C)/[N+]([O-])=C/c1cccc(Oc2ccccc2)c1 | 12% | 18% | – | – | –
8 | C/[N+]([O-])=C/c1ccc(Cl)cc1 | 31% | 27% | 29% | – | –
9 | C/[N+]([O-])=C/c1ccco1 | 15% | 59% | 32% | – | –
10 | CC(C)(C)NO | 10% | 7% | 40% | – | –
11 | C/[N+]([O-])=C/c1ccc2c(c1)OCO2 | 3% | 50% | 42% | – | –
12 | COc1cc(/C=[N+](/C)[O-])ccc1OCc1ccccc1 | 72% | 51% | 15% | – | –
13 | CC(C)(C)/[N+]([O-])=C/c1ccc2c(c1)OCO2 | 65% | 38% | – | – | –
14 | Cc1c(C)c2c(c(C)c1O)CC[C@@](C)(CCC[C@H](C)CCC[C@H](C)CCCC(C)C)O2 [ALPHA-TOCOPHEROL] | – | – | – | 50% | 40%
